Only some compounds are listed: those with a hit (about 1.1% of all), similar ones and a draw of the others.
Diaphorase act = counter-screen for diaphorase-based assays: diaphorase activators and chemical reducers. Diaphorase/resazurin coupled assay, resorufin fluorescence, 16 min; active compounds read high; 1 = vehicle wells, 0 = NADH-free wells. activation factor at 20 µM. hit rate 0.005% among 190,000;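 active = diaphorase activity raised at least twofold by the compound at 20 µM; inactive = activation factor below 2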
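Material: Clostridium kluyveri diaphorase, purified enzyme; Quantity: enzyme 0.07 U/mL final; Medium: HEPES pH 7.4 buffer with MgCl2 and Tween 20; Dosing: single compound dose of 20 µM, 1% DMSO final; Schedule: 16 min reaction at room temperature; Measured by: red resorufin fluorescence at 544/590 nm excitation/emission.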
PMI act = activators of human phosphomannose isomerase; hit rate 0.005% among 190,000; activation factor at 20 µM; AID 1214; purified human PMI, coupled resazurin fluorescence, 20 min; active compounds read high; 1 = vehicle control, 0 substrate-free wells; P34949;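 active = activation factor of 2 or more at 20 µM, relative to plate controls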
Target sequence (P34949 whole entry, looked up): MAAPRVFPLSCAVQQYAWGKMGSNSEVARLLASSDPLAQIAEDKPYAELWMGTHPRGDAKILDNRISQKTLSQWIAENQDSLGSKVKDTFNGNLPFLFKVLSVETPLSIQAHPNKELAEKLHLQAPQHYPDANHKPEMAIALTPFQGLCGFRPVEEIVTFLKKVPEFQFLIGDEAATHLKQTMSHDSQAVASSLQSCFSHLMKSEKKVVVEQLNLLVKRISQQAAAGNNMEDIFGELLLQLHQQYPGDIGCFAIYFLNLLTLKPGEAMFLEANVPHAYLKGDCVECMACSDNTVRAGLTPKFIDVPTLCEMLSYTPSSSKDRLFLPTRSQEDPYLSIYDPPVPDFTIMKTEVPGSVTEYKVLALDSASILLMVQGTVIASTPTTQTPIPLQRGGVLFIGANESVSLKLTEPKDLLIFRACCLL
G6PDH CS = L. mesenteroides G6PDH inhibition counter-screen | Purified L. mesenteroides G6PDH, diaphorase/resazurin coupled fluorescence, 45 min | inhibition, % at 5 µM | hit rate 0.12% among 200,000; in the data active = inhibition above about 50%
DTT redox prof = compounds producing H2O2 with reducing agent – biochemical, NIH compound library profiling, artefact control for MLSCN library redox annotation, primary screen; DTT-dependent redox cycling H2O2, phenol red/HRP absorbance; 100% = 100 µM peroxide control, 0% = buffer; activation, % at 10 µM; hit rate 0.03% among 200,000; AID 878;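 active = activation of at least 50% relative to the plate's high and low controls in the primary single-dose screen; inactive = activation below 50%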;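 also: compound incubated with DTT at 0.8 mM final as the reducing agent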
Diaph inh CS = inhibits diaphorase or chemically oxidizes, flagging diaphorase assay artifacts; diaphorase resazurin-to-resorufin fluorescence, NADH, 16 min; bacterial (C. kluyveri) enzyme, not human; inhibition, % at 20 µM; hit rate 0.69% among 190,000;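 active = primary screen inhibition at 20 µM above a set limit, cut at about 50% in these data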;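 also: plate controls were DMSO with full reaction for no effect and wells lacking NADH for full effect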
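Assay system: diaphorase enzyme from Clostridium kluyveri; Input: enzyme working solution with 0.14 U/mL diaphorase; Timing: 16 min at room temperature; Technique: resorufin fluorescence, excitation 544 nm, emission 590 nm; Benchmarks: positive control minus NADH, DMSO neutral control.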
PMI act hi M6P = PMI (human) activation, high substrate. P34949. coupled PMI enzyme assay, resazurin fluorescence, 20 min; active compounds read high; 1 = untreated enzyme, 0 = substrate-free blank. activation factor at 20 µM. hit rate 0.34% among 190,000. AID 1216;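 active = activation factor of 2 or more at 20 µM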
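Test system – human PMI in coupled enzyme assay · Timing – 20 min incubation at room temperature · Detection – Diaphorase-driven resazurin-to-resorufin fluorescence, excitation 544, emission 590 nm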
Active calls of the source: *; . = no result given.

SMILES | Diaphorase act | PMI act | G6PDH CS | DTT redox prof | Diaph inh CS | PMI act hi M6P
C/C(=N/NC(=O)CNC(=O)/C=C/c1ccco1)c1ccc(Cl)cc1 | 1 | 0.9 | 0 | -1 | 3 | 1
CC(/C=C/c1ccco1)=N\NC(=O)CNc1ccc2ccccc2c1 | 0.4 | 0.6 | 3 | -1 | 56* | 0.3
Cc1cccc(CSc2nc3c(c(-c4cccs4)c2C#N)CN(C)CC3)c1 | 0.4 | 0.3 | 0 | 1 | 58* | 0.4
CCNC1=C(Cl)C(=O)c2ccccc2C1=O | 0.8 | 0.9 | 37 | 0 | 22 | 0.8
Cc1[nH]c2ccccc2c1C(C[N+](=O)[O-])c1ccco1 (configuration not stated) | 0.5 | 0.8 | 2 | 0 | 51* | 0.6
O=C(COC(=O)c1cc(-c2ccc(F)cc2)nc2ccccc12)NCC1CCCO1 (configuration not stated) | 1 | 1.1 | -8 | 0 | 3 | 1.1
C/C(=N\NC(=O)c1ccc(Cl)cc1)c1ccc(Br)s1 | 1.1 | 1.1 | 7 | -5 | -11 | 1.1
COc1ccc(OC)c(/C(C)=N/Nc2ccc(C(=O)O)cc2)c1 | 0.9 | 1.5 | 9 | 1 | 12 | 1.7
CCc1ccc2c(c1)c(N=NC1=NC(=O)CS1)c(O)n2CC | 0.2 | 1.1 | 7 | 1 | 79* | 1.1
CC1(C)Oc2ccc(C#N)cc2[C@@H](N2CCCC2=O)[C@@H]1O | 0.9 | 1 | 9 | 0 | 11 | 1
C=CCOc1ccc(CNc2ccc3[nH]c(=O)[nH]c3c2)cc1OC | 0.1 | 0.2 | 9 | -2 | 94* | 0.2
NNC(=O)c1cc(O)c(O)c(O)c1 | 0.4 | 0.5 | 9 | -2 | 65* | 0.8
COc1ccc(OC)c(C2CC(=O)N3CN(c4cccc(Cl)c4)CSC3=C2C#N)c1 (configuration not stated) | 0.5 | 0.8 | 7 | 0 | 46 | 0.7
NNC(=O)c1ccc2ccccc2n1 | 1.1 | 1.2 | 2 | 0 | -6 | 1
CC(=O)c1c(N2CCCC2)[nH]c(-c2ccccc2)nc1=S | 0.8 | 0.9 | 7 | 0 | 22 | 0.9
CCOc1ccc(C2NC(=O)c3sc(=S)n(-c4ccccc4)c3N2)cc1 (configuration not stated) | 1.1 | 1.7 | -2 | 0 | -8 | 2.3*
COc1cccc(N2CCN(C(=O)c3nc4nc(C)cc(C)n4n3)CC2)c1 | 1 | 1 | 0 | -2 | 1 | 1
CC(/C=C/c1ccco1)=N/NC(=O)CNc1ccccc1C | 0.9 | 1.1 | 1 | 0 | 10 | 1
CC(/C=N/n1c(-c2cc(C)[nH]n2)n[nH]c1=S)=C\c1ccccc1 | 0.5 | 0.8 | 4 | 0 | 51* | 0.9
CC1(CCc2ccccc2)NC(=S)N(c2ccc(Cl)cc2)N1 (configuration not stated) | 0.9 | 1.7 | 17 | 0 | 8 | 2.7*
COc1ccc(Br)cc1C1CC(=O)N2CN(Cc3ccccc3)CSC2=C1C#N (configuration not stated) | 0.4 | 0.7 | 21 | -1 | 57* | 0.4
O=C1SC(SCc2ccccc2)=N/C1=C\c1ccco1 | 0.8 | 0.8 | 0 | 0 | 15 | 0.9
COc1ccc2ccccc2c1C1CC(=O)N2CN(C)CSC2=C1C#N (configuration not stated) | 0.5 | 0.5 | 21 | 2 | 52* | 0.3
Cc1cccc(NC(=O)N2CCC(n3nnc4cc(C)ccc43)CC2)c1 | 0.2 | 0.9 | 19 | 0 | 79* | 0.9
CC(=O)Nc1ccccc1NS(=O)(=O)c1cccc([N+](=O)[O-])c1 | 0.8 | 0.9 | 12 | 6 | 19 | 0.9
SMILES | Diaphorase act | PMI act | G6PDH CS | DTT redox prof | Diaph inh CS | PMI act hi M6P
COc1ccc(Cc2[nH]n3c(=O)c(Cl)c(C)nc3c2-c2ccccc2)cc1 | 1 | 1.2 | 24 | 0 | 1 | 1.1
CC(C)(C)C1=CC(=O)C(=O)C(C(C)(C)C)=C1 | 0.3 | 0.4 | 29 | 0 | 73* | 0.5
CCOC(=O)c1c(C)oc2c1c(C=NC1CCS(=O)(=O)C1)c(O)c1ccccc12 (configuration not stated) | 0.2 | 0.2 | 34 | 2 | 76* | 0.4
Cc1[nH]c(=S)c(C#N)c2c1CCCC2 | 0.9 | 1.7 | -9 | 0 | 15 | 2*
C/C(=N\Nc1ccccc1Cl)c1ccc(-n2ccnc2)cc1 | 1.2 | 1.7 | -1 | -1 | -21 | 2.7*
Cc1cc(C)c2c(N=NN3CCCCC3)[nH]nc2n1 | 1 | 1.5 | -3 | 0 | 2 | 1.6
C/C(=N\Nc1cccc(Cl)c1)c1ccncc1 | 1 | 1.8 | 0 | -2 | 0 | 2.3*
Cc1cccc(C(=O)NNC(=O)c2ccco2)c1 | 0.9 | 0.9 | 8 | 0 | 12 | 1
OCC1(Cc2ccccc2)CCN(C2CCN(c3ccc(F)c(F)c3)CC2)CC1 | . | . | 7 | 0 | . | .
CC(NC(=S)Nc1ccc([N+](=O)[O-])cc1)c1ccncc1 (configuration not stated) | 0.9 | 1 | 8 | 0 | 10 | 1
COc1cc(CNc2ccc(N3CCCC3)cc2)cc(Cl)c1OC | 0.5 | 0.2 | 41 | 0 | 55* | 0.3
C/C(=N\Nc1nc(-c2ccccc2)cs1)c1cccs1 | 1 | 1.6 | 10 | 0 | -1 | 2.2*
Cc1nn(Cc2ccccc2)c(Cl)c1/C=C/C(=O)OC(C)C(=O)N1CCCC1 (configuration not stated) | 1 | 1 | 2 | 0 | 0 | 1
O=C(Cc1ccccc1)N/N=C/c1ccc2cccc(O)c2n1 | 0.8 | 0.9 | 56* | 0 | 15 | 0.6
O=C(CNC(=S)N(CCCN1CCOCC1)Cc1cccs1)N1CCCCCC1 | 0.8 | 0.8 | -4 | 0 | 15 | 0.4
O=c1c(Cl)c(O)c2cccc3c4ccccc4n1c23 | 0.5 | 0.8 | 3 | 0 | 52* | 1.1
O=C1CC(NNc2ccccc2)C(=O)N1c1ccccc1 (configuration not stated) | 1 | 1.7 | 14 | 0 | 1 | 2.5*
CCCc1ccc(OCC(=O)Nc2cc(S(=O)(=O)CC)ccc2O)cc1 | 0.8 | 0.8 | 12 | 0 | 16 | 0.8

Compound activity: PubChem, several laboratories
